From ChEMBL document CHEMBL1212886, “New N-(phenoxydecyl)phthalimide derivatives displaying potent inhibition activity towards alpha-glucosidase” (Bioorg Med Chem, 2010)
Activity calls are given as the source filed them. The rule behind the calls is not given here.

How the values were obtained:
[1] = Inhibition of Saccharomyces cerevisiae alpha-glucosidase after 10 mins
Procedure, shortened: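 Yeast α-glucosidase, 25 mU/mL final, in 10 mM phosphate buffer pH 7.28, preincubated with test compound (DMSO) 5 min at 37 °C. p-NPG substrate 80 μM final; stopped after 10 min with 0.5 M Na2CO3; 4-nitrophenol read at 400 nm against DMSO control. Eight concentrations; triplicate, at least two runs; IC50 taken graphically from percent activity vs log concentration.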

[2] = system: Prunus dulcis; test: Inhibition of almond beta-glucosidase at 25 uM after 10 mins
Procedure, shortened: (§1)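 Enzyme 12.5 mU per sample in buffer: β-glucosidase, 50 mM sodium citrate pH 5.0; α-mannosidase, 10 mM sodium acetate pH 4.5; α-galactosidase, 50 mM potassium phosphate pH 6.5. Compound in DMSO at 25 µM, preincubated 5 min at 37 °C; substrate added at 80 μM final; stopped after 10 min with 1 M Na2CO3. Absorbance compared with DMSO control; triplicate.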

[3] = system: Canavalia ensiformis; test: Inhibition of Canavalia ensiformis alpha-mannosidase at 25 uM after 10 mins; procedure, shortened: as §1
[4] = biological target: Alpha-galactosidase (Coffea arabica) (UniProt Q42656); test: Inhibition of green coffee bean alpha-galactosidase at 25 uM after 10 mins; procedure, shortened: as §1
[5] = system: SH-SY5Y; test: Cytotoxicity against human SH-SY5Y cells after 2 hrs by MTT assay; assay type: functional, cell-based
Procedure, shortened: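 SH-SY5Y neuroblastoma cells exposed to compound at 5 μM and at a second concentration for 2 h. MTT (5 mg/mL in DMEM + 10% FBS) then added, 4 h at 37 °C. Supernatant removed, formazan dissolved in DMSO, absorbance read at 540 nm. Sextuplicate, repeated twice.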

Sequence of Alpha-galactosidase (Coffea arabica) (Q42656 16-378 limits assumed): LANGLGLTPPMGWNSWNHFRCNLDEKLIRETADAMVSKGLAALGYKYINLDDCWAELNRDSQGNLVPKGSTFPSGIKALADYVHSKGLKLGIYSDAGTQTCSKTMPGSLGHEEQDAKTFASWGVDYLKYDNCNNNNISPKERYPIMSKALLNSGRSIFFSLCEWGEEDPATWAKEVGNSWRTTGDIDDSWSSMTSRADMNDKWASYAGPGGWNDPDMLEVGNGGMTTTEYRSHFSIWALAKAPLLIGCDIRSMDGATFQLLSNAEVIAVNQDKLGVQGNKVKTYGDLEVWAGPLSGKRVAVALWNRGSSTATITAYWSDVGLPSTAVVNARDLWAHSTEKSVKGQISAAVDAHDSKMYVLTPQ

SMILES: Cc1cc(Cl)ccc1OCCCN1C(=O)c2ccccc2C1=O
- IC50 [1]: 8900 nM

SMILES: Cc1cc([N+](=O)[O-])c(Cl)cc1OCCCCCCCCCCN1C(=O)c2ccccc2C1=O
- IC50 [1]: 650 nM
- inhibition [2]: inactive
- inhibition [3]: inactive
- inhibition [4]: inactive
- inhibition [5]: inactive

SMILES: O=C1c2ccccc2C(=O)N1CCCCCCCCCCOc1ccc(Cl)cc1Cl
- IC50 [1]: 1190 nM

SMILES: O=C1c2ccccc2C(=O)N1CCCCCCCCCCOc1cc(Cl)c(Cl)cc1[N+](=O)[O-]
- IC50 [1]: 520 nM
- inhibition [2]: inactive
- inhibition [3]: inactive
- inhibition [4]: inactive
- inhibition [5]: inactive

SMILES: O=C1c2ccccc2C(=O)N1CCCCCCCCCCOc1ccccc1
- IC50 [1]: 2500 nM

SMILES: O=C1c2ccccc2C(=O)N1CCCCCCCCCCOc1cccc(Cl)c1
- IC50 [1]: 1090 nM

SMILES: Cc1ccc(OCCCCCCCCCCN2C(=O)c3ccccc3C2=O)cc1
- IC50 [1]: 2100 nM

SMILES: Cc1cc(Cl)cc(C)c1OCCCN1C(=O)c2ccccc2C1=O
- IC50 [1]: 9500 nM

SMILES: O=C1c2ccccc2C(=O)N1CCCCCCCCCCOc1ccccc1[N+](=O)[O-]
- IC50 [1]: 1780 nM

SMILES: O=C1c2ccccc2C(=O)N1CCCCCCCCCCOc1ccc(C(F)(F)F)cc1
- IC50 [1]: 830 nM

SMILES: O=C1c2ccccc2C(=O)N1CCCOc1ccc(Cl)c(Cl)c1
- IC50 [1]: 7550 nM

SMILES: O=C1c2ccccc2C(=O)N1CCCCCCCCCOc1ccccc1
- IC50 [1]: 3040 nM

SMILES: O=C1c2ccccc2C(=O)N1CCCCCCCCCCOc1ccc(Cl)cc1
- IC50 [1]: 1200 nM

SMILES: O=C1c2ccccc2C(=O)N1CCCCCCCCCCOc1c(Cl)cc(Cl)cc1[N+](=O)[O-]
- IC50 [1]: 750 nM
- inhibition [2]: inactive
- inhibition [3]: inactive
- inhibition [4]: inactive
- inhibition [5]: inactive

SMILES: O=C1c2ccccc2C(=O)N1CCCCCCCCCCOc1ccc([N+](=O)[O-])cc1[N+](=O)[O-]
- IC50 [1]: 970 nM

SMILES: Cc1cc(Cl)ccc1OCCN1C(=O)c2ccccc2C1=O
- IC50 [1]: 14800 nM

SMILES: O=C1c2ccccc2C(=O)N1CCCOc1ccc(Cl)cc1
- IC50 [1]: 59000 nM

SMILES: Cc1cccc(C)c1OCCCCCCCCCCN1C(=O)c2ccccc2C1=O
- IC50 [1]: 3250 nM

SMILES: O=C1c2ccccc2C(=O)N1CCCCCCCCCCOc1cccc([N+](=O)[O-])c1
- IC50 [1]: 1080 nM

SMILES: Cc1cc([N+](=O)[O-])cc(C)c1OCCCCCCCCCCN1C(=O)c2ccccc2C1=O
- IC50 [1]: 1320 nM

SMILES: O=C1c2ccccc2C(=O)N1CCCCCCOc1ccccc1
- IC50 [1]: 10300 nM

SMILES: O=C1c2ccccc2C(=O)N1CCCOc1ccccc1
- IC50 [1]: 240000 nM

SMILES: OC[C@H]1NC[C@H](O)[C@@H](O)[C@@H]1O [DUVOGLUSTAT]
- IC50 [1]: 52000 nM

SMILES: O=C1c2ccccc2C(=O)N1CCOc1ccc(Cl)cc1
- IC50 [1]: 94000 nM

SMILES: O=C1c2ccccc2C(=O)N1CCCCCCCCCCOc1ccc([N+](=O)[O-])c(C(F)(F)F)c1
- IC50 [1]: 830 nM

SMILES: O=C1c2ccccc2C(=O)N1CCCCCCCCOc1ccccc1
- IC50 [1]: 6500 nM

SMILES: O=C1c2ccccc2C(=O)N1CCCOc1cccc(Cl)c1Cl
- IC50 [1]: 15000 nM

SMILES: O=C1c2ccccc2C(=O)N1CCCCCCCCCCOc1ccc(Cl)cc1[N+](=O)[O-]
- IC50 [1]: 475 nM
- inhibition [2]: inactive
- inhibition [3]: inactive
- inhibition [4]: inactive
- inhibition [5]: inactive

SMILES: Cc1cc(Cl)cc(C)c1OCCN1C(=O)c2ccccc2C1=O
- IC50 [1]: 13000 nM

SMILES: O=C1c2ccccc2C(=O)N1CCCCCCCCCCOc1ccc([N+](=O)[O-])cc1
- IC50 [1]: 860 nM

SMILES: O=C1c2ccccc2C(=O)N1CCCCCOc1ccccc1
- IC50 [1]: 20200 nM

SMILES: O=C1c2ccccc2C(=O)N1CCCCOc1ccccc1
- IC50 [1]: 33000 nM

SMILES: O=C1c2ccccc2C(=O)N1CCCCCCCCCCOc1ccc(C(F)(F)F)cc1[N+](=O)[O-]
- IC50 [1]: 1310 nM

SMILES: O=C1c2ccccc2C(=O)N1CCOc1ccccc1
- IC50 [1]: 296000 nM

SMILES: Cc1cc(Cl)cc(C)c1OCCCCCCCCCCN1C(=O)c2ccccc2C1=O
- IC50 [1]: 1340 nM

SMILES: O=C1c2ccccc2C(=O)N1CCCCCCCCCCOc1ccc(Cl)c(Cl)c1
- IC50 [1]: 1000 nM

SMILES: Cc1ccc(Cl)cc1OCCCCCCCCCCN1C(=O)c2ccccc2C1=O
- IC50 [1]: 910 nM

SMILES: Cc1cc(Cl)c([N+](=O)[O-])c(C)c1OCCCCCCCCCCN1C(=O)c2ccccc2C1=O
- IC50 [1]: 3600 nM
